# MPTP inh = mitochondrial permeability transition pore inhibitors, primary screen, biochemical, isolated mouse mitochondria, absorbance; Ca2+ swelling absorbance, 30 min; inhibition, % at 10 µM; actives 1.4% (n = 360,000); AID 602449, 2012;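 active = inhibition of 50% or more, scaled per plate between neutral and stimulator controls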
# aDG glyco act = activators of alpha-DG glycosylation, primary screen, uHTS, Pro5-aDG cells, AlphaScreen; alpha-DG glycosylation AlphaScreen (IIH6); 0% Pro5, 100% B10-LARGE cell signal; activation, % at 10 µM; actives 0.22% (n = 360,000);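 active = activation of at least 8% versus controls, or a plate z-score of at least 8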;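 also: Pro5 are CHO cells carrying HIG-tagged alpha-DG that lacks glycosylation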
# CHOP UPR activ = activators of apoptotic CHOP UPR arm, primary screen, cell-based, CHO-CHOP luciferase reporter, luminescence, uHTS; UPR activation; percent of tunicamycin response over DMSO baseline; activation, % at 10 µM; actives 0.34% (n = 330,000); AID 449763, 2010;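 active = at 10 µM dose, activation of 40% or more, normalized to positive control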
#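 System: CHO-CHOP luciferase reporter cell line; amount: 500 cells/well; buffer or medium: F12 medium containing 10% fetal bovine serum; incubation: 6 h compound exposure at 37 °C after overnight seeding; measured by: luciferase luminescence after 10 min with Steady-Glo reagent; evaluation: % reporter activation, DMSO baseline versus tunicamycin full activation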
# CHOP inh = inhibitors of CHOP promoter induction, primary screen, cell-based, unfolded protein response, luciferase reporter; CHO-K1 CHOP-promoter luciferase, tunicamycin-induced, 15-18 h; inhibition, % at 10 µM; actives 3.8% (n = 220,000); AID 2732, 2010;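 active = compounds that reduced the stress-induced luciferase reporter signal by more than about 70% of percent inhibition, limit read from the data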
# UPR XBP1 act = activators of adaptive XBP1 UPR arm, primary screen, cell-based, CHO-XBP1 luciferase reporter, luminescence, uHTS; IRE1-XBP1 UPR activation; percent of tunicamycin response, DMSO as zero; activation, % at 20 µM; actives 0.33% (n = 330,000);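 active = versus positive control, 20 µM dose yields 30% or more activation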
#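 assay system = CHO-XBP1 luciferase reporter cells | amount = 1000 cells/well | buffer or medium = F12 plus 10% FBS | compound dosing = single point, 20 µM final compound, 1% DMSO | incubation = 16-18 h cell attachment at 37 °C, then 6 h compound exposure | detection = Steady-Glo luminescence read | controls = tunicamycin 10 µg/mL and vehicle-only wells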
# GRIN3A LBD mod = binders of NR3A ligand-binding domain, primary screen, biophysical, differential scanning fluorimetry, uHTS. Glutamate receptor ionotropic, NMDA 3A (GRIN3A) ligand-binding domain. NR3A LBD differential scanning fluorimetry, Tm shift; 0% = protein alone, 100% = glycine-bound protein. Tm shift relative to glycine control, % at 25 µM. actives 2.5% (n = 340,000);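 active = melting temperature shift of at least 10% of the positive control shift, at one fixed dose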
# CHOP inh conf = retest of CHOP induction inhibitors, confirmation, cell-based; actives 45% (n = 2,100); inhibition, % at 10 µM; CHO-CHOP promoter luciferase reporter, tunicamycin-induced, luminescence; shares compounds with CHOP inh;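 active = mean of three repeat readings of reporter signal inhibition above a set limit, cut at about 70% in these data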
# Numbers stand for hits; 0 = inactive; - = no result shown. A selection: hits, their analogues and other compounds. The true share with any hit is near 5.6%.
SMILES,MPTP inh,aDG glyco act,CHOP UPR activ,CHOP inh,UPR XBP1 act,GRIN3A LBD mod,CHOP inh conf
CC1=C(C(=O)Nc2ccc(C)cc2C)C(c2ccc(Cl)cc2)n2nc(C(=O)OC(C)C)nc2N1 (stereo not given),0,0,0,105,0,0,0
COc1ccc(CNC(=O)C2CCCN2C(=O)Nc2cccc(Cl)c2)cc1 (stereo not given),0,0,-,-,-,-,-
O=S1(=O)C=C(Sc2nnc(-c3ccccc3)o2)c2ccccc21,0,0,0,-,0,0,125
Cc1ccc(C)c(NC(=S)NC(NC(=O)Cc2ccccc2)C(Cl)(Cl)Cl)c1 (stereo not given),0,0,0,103,0,20,0
Cc1cc(-n2c(C)cc(C(=O)CSc3nc(N)cc(=O)[nH]3)c2C)no1,0,0,0,0,0,0,-
CCc1ccc2c(c1)C(c1ccc([N+](=O)[O-])cc1)=NNC(c1ccc(C)cc1)=N2,0,0,0,97,0,0,83
COc1ccc(C2=NN(C(=O)CSc3nc(=O)n4cc(C)ccc4n3)C(c3ccc(C)cc3)C2)cc1 (stereo not given),0,0,0,-,0,0,-
O=C(Nc1ccc(F)cc1)Nc1nnc(-c2ccco2)s1,0,0,0,96,0,0,0
CCn1nc(C)cc1C(=O)NC1CCCc2c1cnn2-c1cc(F)cc(F)c1 (stereo not given),0,0,0,-,0,0,-
Cn1c(N)c(C(=O)COC(=O)Cc2ccc(Cl)c(Cl)c2)c(=O)n(C)c1=O,0,0,0,-,0,0,-
O=C(NC(=S)Nn1cnc2c(cnn2-c2ccccc2)c1=O)c1ccc(Cl)cc1,0,0,0,0,0,0,-
O=C(Nc1ccc(Cl)c(C(F)(F)F)c1)NC1CC2CCCC(C1)N2Cc1ccccc1 (stereo not given),-,-,0,101,0,0,98
CN1CCc2c(sc(NC(=O)c3cc4cc([N+](=O)[O-])ccc4s3)c2C(N)=O)C1,-,-,-,101,-,-,132
COc1ccccc1C(=O)Oc1ccc(C(C)C)cc1,0,0,0,99,0,0,118
O=C(N/N=C/c1ccc(-c2cccc([N+](=O)[O-])c2)o1)c1ccccc1O,0,0,0,0,0,19,-
COc1cc(/C=C2/NC(=O)NC2=O)cc(Br)c1OCc1cccc(C(=O)O)c1,0,0,0,0,0,0,-
COc1ccccc1CNC(=O)c1c(N)n(CCCN2CCOCC2)c2nc3ccccc3nc12,0,0,-,96.4,-,0,0
CC(C)COc1ccc(/C(=N/O)c2ccccc2)cc1,0,0,0,107,0,0,92
Cc1ccc(C(=O)OCN2C(=O)c3ccccc3C2=O)o1,0,0,0,-,0,0,-
CCn1c(COc2ccccc2)nnc1SCC(=O)Nc1ccc(N2CCOCC2)cc1,0,0,0,-,0,0,-
Cc1ccc(NC(=O)c2nc[nH]c2C(=O)NCCCCCNC(=O)OC(C)(C)C)cc1,0,0,0,-,0,0,-
CC(C)(C)NC(=O)Cn1nnc(-c2ccccc2NC(=O)c2ccco2)n1,0,0,0,0,0,0,-
COc1cc2c(cc1NC(=O)CSc1nccn1C)oc1ccccc12,0,0,0,0,0,0,-
COc1ccc(-n2cccc2/C=C2\C(=N)N3N=C(c4ccco4)SC3=NC2=O)cc1,0,0,0,102,0,0,0
O=C1C(Cl)=C(NCCc2ccccc2)C(=O)c2ccccc21,0,0,-,-,-,0,-
CC(=O)C1=C(c2ccc(Br)cc2)C(=O)c2ccccc2C1=O,0,0,-,110,-,0,108
CC1([N+](=O)[O-])COC2(OC1)C(=O)Nc1ccccc12 (stereo not given),0,0,0,-,0,0,-
